This data set is described as follows: Toxicity liver stage against HepG2, at 10uM. Type of data set: cell-based. Also on record: test concentration 10 uM, cell line HepG2-A16-CD81EGFP. The following applies: human, HepG2-A16-CD81EGFP cells; read-out: INHIBITION
A digest of the protocol:
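Uninfected HepG2-A16-CD81EGFP cells, 3 × 10^3 per well, 1536-well, plated on prespotted compound at 10 μM final, parasite-free screening media added to match infected plates; puromycin 10 μM positive, DMSO 0.5% negative; run in parallel with 48 h PbLuc assay at 37 °C, 5% CO2; viability by CellTiter-Glo luminescence, normalized to controls.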
Turning to `Cc1cc2nc(CO[C@H]3CN(C4CCN(C)CC4)C[C@H]3F)[nH]c2cc1C`, the cytotoxicity at 10 µM is -11.6%.
For `CS(=O)(=O)N1CC[C@@H](CC(=O)O)[C@@H](CC2=NCCc3cc(F)ccc32)C1`, the cytotoxicity at 10 µM is 0.699%.
For `COC(=O)c1cccc(C(=O)N2CCN(c3ccc(Cl)cc3)CC2)n1`, the cytotoxicity at 10 µM was -7.55%.
The same measure for `Cc1ccc(-n2ncc(C(=O)N(C)C3CCN(C)CC3)c2N)cc1C`: -8.56%; for `CN1CCN(CC(CC(=O)Nc2ccc(Cl)cc2)C(=O)O)CC1` (stereo unspecified): 2.83%.
`O=C(CC1CCCC1)Nc1ccc(-n2cc(Cl)cn2)nc1`: the cytotoxicity at 10 µM was -56.3%.
On to `O=C1CCSCC(C(=O)N2CCCCC2)N1` (stereo unspecified), for which the cytotoxicity at 10 µM is -3.55%.
For `COC(C)(CNS(=O)(=O)c1cnn(C)c1)c1ccccc1F` (stereo unspecified), the cytotoxicity at 10 µM was -4.8%.
The same measure for `CC(=O)N1CCC2(CC1)CCN(S(=O)(=O)c1ccccc1)C2`: 2.35%.
With `N#CC1(C(=O)N2Cc3cc(-c4cc[nH]n4)ccc3C2c2cnco2)CC1` (stereo unspecified), the cytotoxicity at 10 µM stood at 25.5%.
In the case of `CC(=O)N1CC(c2ncn(C(C)C)n2)c2cc(C(=O)NC3CC3)ccc21` (stereo unspecified), the cytotoxicity at 10 µM stood at 4.11%.
The same measure for `Cc1cnc(C(=O)N2C[C@H]3CN(Cc4cccs4)C[C@H]3C2)cn1`: -148%; for `CC(C)c1nnc2ccc(N3CCC(C(=O)NC4CC4)CC3)nn12`: -5.01%.
As for `Cc1ccc2c(ccn2CCC(=O)N2CCC(C(N)=O)CC2)c1`, the cytotoxicity at 10 µM was -12.6%.
For the compound `O=C(NCc1ccco1)c1nn(C2CCS(=O)(=O)C2)c2c1CCCC2` (stereo unspecified), the cytotoxicity at 10 µM is -11%.
For `CC(=O)N1CC(=O)N(c2cnn(C)c2)CC12CCN(Cc1ccoc1)C2` (stereo unspecified), the cytotoxicity at 10 µM was -9.81%.
Regarding `Cc1cc(N2CCN(C3CCOCC3)CC(C(=O)N(C)C)C2)ncn1` (stereo unspecified), the cytotoxicity at 10 µM turned out to be 3.74%.
As for `O=C(c1ccc(=O)[nH]n1)N1CCCC(O)(CN2CCC(F)(F)CC2)CC1` (stereo unspecified), the cytotoxicity at 10 µM is -8.71%.
The same measure for `COCCNc1ccc(CC2CCCN(Cc3c[nH]cn3)C2)nn1` (stereo unspecified): -2.7%; for `Cc1cc(-c2cnc(NC3CCCC3)nc2-c2ccco2)on1`: -7.56%; for `O=C(c1ccc(Cl)cc1)N1CCC2(C1)C(=O)Nc1ccccc12` (stereo unspecified): 1.91%.
For the compound `O=C(CN(Cc1cccs1)C1CCS(=O)(=O)C1)NCCc1cccs1` (stereo unspecified), the cytotoxicity at 10 µM was -11.5%.
As to `CC(O)CCN(C)S(=O)(=O)Cc1ccc(Br)cc1` (stereo unspecified), the cytotoxicity at 10 µM was determined as 3.47%.
For the compound `CC(C)CN(CC(C)C)Cn1ncc2cn(-c3ccccc3)nc2c1=O`, the cytotoxicity at 10 µM was found to be 1.42%.
On to `CC(NC(=O)CN1C=Nc2ccccc2S1(=O)=O)c1ccccc1` (stereo unspecified), for which the cytotoxicity at 10 µM was -0.476%.
Turning to `CS(=O)(=O)Cc1ccccc1NCc1cc(Cl)ccc1Cl`, the cytotoxicity at 10 µM amounted to 7.67%.
Consider `CN(C1CCN(c2ccccn2)CC1)S(=O)(=O)c1cccc(F)c1`, for which the cytotoxicity at 10 µM was 10.8%.
Turning to `COc1cccc(CN(C)Cc2cc(C#N)ccc2F)c1OC`, the cytotoxicity at 10 µM was -5%.
`CC(C(=O)NCc1ccnc(OCC(F)(F)F)c1)n1cncn1` (stereo unspecified): the cytotoxicity at 10 µM turned out to be 1.13%.
`Cc1cc(CN2CCN(C(=O)C(C(C)C)n3cncn3)CC2)on1` (stereo unspecified): the cytotoxicity at 10 µM worked out at 2.35%.
`O=C(NC1CCN(Cn2nc(-c3ccccc3)oc2=O)CC1)C1CC1`: the cytotoxicity at 10 µM worked out at 8.19%.
Take `CN(C)C(=O)Cc1ccc(NC(=O)NC2CC2)cc1`: the cytotoxicity at 10 µM was determined as 6.13%.
For the compound `COCCn1ccc(NC(=O)Nc2cccc(C#N)c2)n1`, the cytotoxicity at 10 µM stood at 4%.
Turning to `Cc1cc(NC(=O)CNC(C)(C)c2ccc3c(c2)OCCO3)no1`, the cytotoxicity at 10 µM was -7.1%.
In the case of `CC1CN(C)c2ccccc2CN1C(=O)c1cc[nH]c(=O)c1` (stereo unspecified), the cytotoxicity at 10 µM was 4.96%.
Take `COC(=O)c1ccc(N2CCC(c3ccccc3)CC2)nn1`: the cytotoxicity at 10 µM was -3.59%.
The same measure for `CC1(C)CCC(C(=O)O)c2ccccc21` (stereo unspecified): -1.92%; for `CN(C)CC1CCN(Cc2nccn2CC(F)(F)F)CC1`: 4.99%.
Consider `Cc1nc(-c2ccccc2C)n(CC(=O)NC(C)C2CC2)n1` (stereo unspecified), for which the cytotoxicity at 10 µM was determined as 20.8%.
Consider `NC(=O)CC1CCCCN1C(=O)Cc1cccc(Br)c1` (stereo unspecified), for which the cytotoxicity at 10 µM came out at 1.77%.
For `CC(C)c1ccc(C(C)N2CCCN(C(N)=O)CC2)cc1` (stereo unspecified), the cytotoxicity at 10 µM was -4.24%.
`Cc1cc(NC(=O)Cc2ccccc2O)cnc1N1CCCCC1`: the cytotoxicity at 10 µM is -0.134%.
`NCc1ccnc(Oc2ccccc2)c1`: the cytotoxicity at 10 µM worked out at 2.87%.
For `CN(CCC(F)(F)F)C(=O)[C@H]1CSCN1C(=O)OC(C)(C)C`, the cytotoxicity at 10 µM was -9.39%.
The same measure for `COc1c(C2CCCN2C(=O)c2cc(Cl)c[nH]2)c(C)nn1C` (stereo unspecified): 4.6%.
In the case of `CCCOCCNc1nc2c(s1)c(C)nn2C`, the cytotoxicity at 10 µM is -15.9%.
Consider `CCC1CN(C(=O)c2ccccc2C#N)CCN1C(C)C` (stereo unspecified), for which the cytotoxicity at 10 µM was -0.772%.
Regarding `COCCCN1CCC(CNc2nccc(-c3cnn(C)c3)n2)C1` (stereo unspecified), the cytotoxicity at 10 µM is -147%.
Turning to `CC(C)c1cc(NCC2(Cn3cccn3)CC2)n2nccc2n1`, the cytotoxicity at 10 µM was -10.9%.
Regarding `COCCN(C)C[C@@H]1CN(C(=O)c2ccc(C)cc2)C[C@@H]1CO`, the cytotoxicity at 10 µM is -9.21%.
Regarding `CCCn1cnnc1CNC(=O)C1COc2ccc(OC)cc2C1` (stereo unspecified), the cytotoxicity at 10 µM was -2.06%.
As for `CC(=O)N[C@@H](CC(C)C)C(=O)N1CCC(n2cc(CO)nn2)CC1`, the cytotoxicity at 10 µM is 9.56%.
Consider `COCCN(C)CCN1CC2(CCN(C3CCCCC3)CC2)OC1=O`, for which the cytotoxicity at 10 µM came out at 3.73%.
`CCc1ocnc1C(=O)N1CCC(C2CCN(c3ncccn3)CC2)C1` (stereo unspecified): the cytotoxicity at 10 µM is 3.6%.
For `CCN(CC)CCn1ccnc1-c1cccc(O)c1`, the cytotoxicity at 10 µM was -5.13%.
Turning to `C/C(=C\c1ccco1)CN(C)C(C)Cc1cc(C)ccn1` (stereo unspecified), the cytotoxicity at 10 µM worked out at 0.277%.
As for `COCCOCC(=O)N1CCC(O)(c2ccc3nc(C)ccc3c2)CC1`, the cytotoxicity at 10 µM was -1.01%.
As for `Cc1ncc(C(=O)N2CC[C@@]3(O)CCN(C4CCCCC4)C[C@H]3C2)cn1`, the cytotoxicity at 10 µM was -135%.
The same measure for `CCC(NC(=O)c1cc(CC(C)C)nn1C)c1ccnn1C` (stereo unspecified): -146%.
`Cc1nc(Cn2nc(C3CCNCC3)n(Cc3ccccc3)c2=O)no1`: the cytotoxicity at 10 µM is -19.3%.
For the compound `Cc1nc(CN2CCCC(NCc3cccc4ccccc34)C2)no1` (stereo unspecified), the cytotoxicity at 10 µM was -0.819%.
The same measure for `COc1c(CNC2CCC(O)CC2)c(C(C)C)nn1C` (stereo unspecified): -6.59%; for `Cc1nc(C)n(CC2CCCN(CC(=O)Nc3cc(C)on3)C2)n1` (stereo unspecified): -3.1%; for `Cc1cccc(OCCC(=O)NCC(C)(C)C(N)=O)c1`: -6.38%.
The same measure for `O=C(c1cc(Cl)c2c(c1)OCCO2)N1CCCC(n2cncn2)C1` (stereo unspecified): 1.56%.
Turning to `Cc1ccc(CN(CCCN2CCOCC2)Cc2[nH]cnc2C)o1`, the cytotoxicity at 10 µM is -12.9%.
With `CC(C)N(C)Cc1cnc2n1CCN(C(=O)Cc1cccs1)C2C` (stereo unspecified), the cytotoxicity at 10 µM was determined as 7.86%.
As to `CN(C)C(=O)COCC1CN(C2CCC2)Cc2ncn(C)c21` (stereo unspecified), the cytotoxicity at 10 µM was determined as 14.1%.
In the case of `Cc1cccc(CN2C[C@@H]3OCCN(c4cnccn4)[C@@H]3C2)n1`, the cytotoxicity at 10 µM was found to be 5.25%.
For `CC(C)CN1CCN(C(=O)c2ccncc2F)Cc2cccnc21`, the cytotoxicity at 10 µM amounted to 1.71%.
For the compound `c1cc(CN2C[C@@H]3COC[C@]3(COCC3CC3)C2)ccn1`, the cytotoxicity at 10 µM is -3.29%.

The record behind these values is ChEMBL document CHEMBL4513216, “Probing the Open Global Health Chemical Diversity Library for Multistage-Active Starting Points for Next-Generation Antimalarials” (ACS Infect Dis, 2020).
